Compound activity: PubChem, Broad Institute
Ecoli rRNA inh: selective bacterial rRNA inhibition in E. coli. E. coli WT GFP vs humanized-ribosome RFP mutants, fluorescence, 24 h; active compounds read low; DMSO median 0, no signal -100. GFP signal change (wild-type ribosome), % (test concentration not listed). 1.6% of 350,000 active. AID 720706;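 active = significant combined selectivity score with lowered wild-type GFP, culture density cut under 30%, mutant RFP and density less affected; inactive = any of these conditions unmet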
INS-1E GSIS act: GLuc luminescence reporter in INS-1E cells, primary screen for activators of glucose-dependent secretion of insulin. INS-1E GLuc reporter insulin secretion, 2-3 h. activation, % at 16.6 µM. 0.61% of 370,000 active;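 active = lowest replicate activation of at least 40%, so every replicate reaches that level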;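 note: 0% = median of neutral control wells and 100% = median of IBMX positive control wells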
Env fusion inh: blocks HIV Env-driven cell-cell fusion; HeLa-JRFL Env/CEM21 cell fusion, luciferase; inhibition, % at 12.3 µM; 1.1% of 360,000 active; AID 651610;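 active = mean replicate inhibition score of at least 50 and every replicate individually at or above 50; inconclusive = only one of the two criteria met; inactive = mean below 50 and not all replicates reaching 50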;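 note: 0% = plate neutral controls and 100% = maraviroc near 300 nM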
miR-122 sensor: inhibitors of miR-122 in Huh7 cells | Huh7 miR-122 Renilla luciferase sensor, 48 h; neutral wells = 0, positive control = 100 | activation (reporter increase), % at 12.5 µM | 0.3% of 340,000 active | AID 602342;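 active = mean replicate activation score at least 90 and every replicate individually at or above 90; inconclusive = only one of the two criteria met; inactive = neither criterion met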;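 note: higher luciferase means less miR-122 activity so hits act as miR-122 inhibitors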
CFTR F508del cor: correctors of CFTR F508del function in bronchial epithelial cells. activity (quench increase), % at 7.58 µM. 0.36% of 350,000 active. CFBE cells, YFP halide quenching; stimulated with forskolin plus potentiator P3; % fluorescence drop versus neutral controls;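 active = mean added fluorescence quench of at least 8% versus neutral control, with both replicates also reaching 8%; inconclusive = only one of the mean or replicate conditions met; inactive = mean below 8% and not both replicates reaching 8%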;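 note: cells transiently co-express mutant CFTR-F508del with the halide-sensitive YFP; corrector assay measuring rescue of mutant channel to the surface after 24 h compound exposure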
Cneo AK release: causes C. neoformans cell lysis; 0.2% of 360,000 active; lysis activity, % at 15 µM; AID 651654; adenylate kinase release luminescence, 4 h; normalised: neutral wells 0, clomiphene wells 100;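 active = mean lysis activity across replicates of at least 80%, whatever share of replicates individually reach that level; inactive = mean lysis activity below 80%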
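Test system: log-phase Cryptococcus neoformans yeast cells; Quantity: yeast cell density of 5 × 10^6 cells/mL; Buffer or medium: YPD; Doses: single compound concentration per well; Timing: 4 h at 37 °C static, read 1 h later; Measured by: AK luminescence; Read-out basis: lysis from increased AK signal; Control set: Clomiphene as positive control.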
The depositor's hits bear a star; [ ] = remark or other dose. Only some compounds are listed: those with a hit (about 3.1% of all), similar ones and a draw of the others.

How did COc1ccc(NC(=O)CN(C)C(=O)CSc2ccc(Br)cc2)cc1 do in these assays?
Ecoli rRNA inh: -30.2*; INS-1E GSIS act: -45.0; Env fusion inh: -0.4; CFTR F508del cor: -2.5; Cneo AK release: 1.1

What do the screens show for `CCN(CC)S(=O)(=O)c1ccc(N2CCCC2)c(NC(=O)Cc2ccccc2)c1`?
Ecoli rRNA inh: -2.6; INS-1E GSIS act: 4.1; Env fusion inh: 13.3; miR-122 sensor: 16.1; CFTR F508del cor: -0.7

What do the screens show for `CC1(C(=O)NS(=O)(=O)c2cccc(C#N)c2)CCN1C(=O)C1(c2ccc(Cl)cc2)CCC1` (centres undefined)?
Ecoli rRNA inh: -15.2*; INS-1E GSIS act: -1.9; Env fusion inh: -0.7; miR-122 sensor: -1.8; CFTR F508del cor: 4.6; Cneo AK release: 2.4

How did O=C(Nc1cccc2c1CCCC2)c1cc(C2CCCCN2S(=O)(=O)c2cccs2)on1 (centres undefined) do in these assays?
Ecoli rRNA inh: 5.9; INS-1E GSIS act: 6.7; Env fusion inh: 0.1; miR-122 sensor: -0.3; CFTR F508del cor: -0.1; Cneo AK release: 2.1

Results for C[C@@H]1CN([C@H](C)CO)C(=O)Cc2cc(NC(=O)Nc3ccc4c(c3)OCO4)ccc2O[C@H]1CN(C)C(=O)NC1CCCCC1 ?
Ecoli rRNA inh: -0.9; INS-1E GSIS act: -3.1; Env fusion inh: -13.2[16.7 µM]; miR-122 sensor: 1.7[16.7 µM]; CFTR F508del cor: 1.7; Cneo AK release: -0.7

Results for CN(C(=S)NC1CCCCC1)C1(c2ccccc2Cl)CCCCC1=O (centres undefined) ?
INS-1E GSIS act: -19.2; Env fusion inh: 92.7*

What do the screens show for `O=C(COC(=O)c1ccc(O)cc1)Nc1ccc(OC(F)F)cc1`?
Ecoli rRNA inh: 10.5; INS-1E GSIS act: 4.0; Env fusion inh: 7.3; miR-122 sensor: 1.4; CFTR F508del cor: -3.9; Cneo AK release: 1.8

How did CN1C(=O)c2cccc3c(S(=O)(=O)N(C)C)ccc1c23 do in these assays?
Ecoli rRNA inh: -6.0; INS-1E GSIS act: 21.7; Env fusion inh: 2.3; CFTR F508del cor: 2.6; Cneo AK release: 118.0*

How did COc1ccc(-c2csc(C(O)c3ccc(OC)cc3)n2)cc1 (centres undefined) do in these assays?
Ecoli rRNA inh: -35.5; INS-1E GSIS act: -26.6; Env fusion inh: -5.8; miR-122 sensor: 3.1; CFTR F508del cor: 2.1; Cneo AK release: 4.2

What do the screens show for `CC(=O)Nc1ccc2c(c1)C(=O)N(C)[C@H]1CC[C@@H](CC(=O)NCc3ccccc3)O[C@H]1CO2`?
Ecoli rRNA inh: 2.1; INS-1E GSIS act: -1.3; Env fusion inh: 1.1[16.7 µM]; miR-122 sensor: 8.0[16.7 µM]; CFTR F508del cor: 2.1; Cneo AK release: 3.7

Results for NC(=O)c1sc(=S)n(-c2ccc(Br)cc2)c1N ?
Ecoli rRNA inh: -31.0*; INS-1E GSIS act: -4.8; Env fusion inh: -80.7; miR-122 sensor: 10.1; CFTR F508del cor: 5.4; Cneo AK release: -3.5

Results for O=C(Cc1ccc(F)cc1)Nc1cccc(S(=O)(=O)N2CCCC2)c1 ?
Ecoli rRNA inh: -2.7; INS-1E GSIS act: -15.0; Env fusion inh: 63.0*; CFTR F508del cor: 0.2

Results for COc1ccc(S(=O)(=O)N[C@@H]2CC[C@H](CC(=O)NCCc3ccccc3)O[C@H]2CO)cc1 ?
Ecoli rRNA inh: 0.3; INS-1E GSIS act: 8.8; Env fusion inh: -3.0[16.7 µM]; CFTR F508del cor: -3.5; Cneo AK release: 0.5

Results for CSC1=NCCN1S(=O)(=O)c1ccc2ccccc2c1 ?
Ecoli rRNA inh: -4.9; INS-1E GSIS act: 14.9; Env fusion inh: 6.1; CFTR F508del cor: -1.3

What do the screens show for `ClC1(Cl)CC1CSc1nc2ccccc2[nH]1` (centres undefined)?
Ecoli rRNA inh: -27.5*; INS-1E GSIS act: -6.6; Env fusion inh: 2.0; CFTR F508del cor: -3.3

What do the screens show for `C[C@@H]1CN([C@@H](C)CO)C(=O)c2cc(-c3ccccc3)cnc2O[C@@H]1CN(C)C(=O)Nc1ccccc1F`?
Ecoli rRNA inh: -1.2; INS-1E GSIS act: -0.1; Env fusion inh: 16.0[16.7 µM]; miR-122 sensor: -4.9[16.7 µM]; CFTR F508del cor: 3.7; Cneo AK release: 0.9

What do the screens show for `COc1ccc(S(=O)(=O)N(C)C[C@H]2Oc3ccc(NS(C)(=O)=O)cc3C(=O)N([C@@H](C)CO)C[C@@H]2C)cc1`?
Ecoli rRNA inh: -2.3; INS-1E GSIS act: -6.1; Env fusion inh: -0.4[16.7 µM]; miR-122 sensor: -0.5[16.7 µM]; CFTR F508del cor: 1.1; Cneo AK release: 2.4

How did O=C(c1cccnc1)N1C[C@H]2[C@@H](c3ccccc31)[C@@H](CO)N2C(=O)C1CCOCC1 do in these assays?
Ecoli rRNA inh: 2.9; INS-1E GSIS act: 11.6; miR-122 sensor: -11.5[16.7 µM]; CFTR F508del cor: -2.9; Cneo AK release: -8.0

What do the screens show for `O=c1cc(-c2ccccc2Cl)oc2c([N+](=O)[O-])c(O)cc(O)c12`?
Ecoli rRNA inh: -43.4; INS-1E GSIS act: -23.0; Env fusion inh: 65.2*; miR-122 sensor: 0.6; CFTR F508del cor: -1.2; Cneo AK release: 0.4

What do the screens show for `C=COCCNC(=O)Nc1ccc(Cl)c(Cl)c1`?
Ecoli rRNA inh: -20.8*; INS-1E GSIS act: -14.4; miR-122 sensor: -3.1; CFTR F508del cor: -5.8; Cneo AK release: 1.5

What do the screens show for `C[C@@H]1CN([C@@H](C)CO)C(=O)c2cc(NS(=O)(=O)c3ccc(Cl)cc3)ccc2O[C@H]1CN(C)C`?
Ecoli rRNA inh: 0.0; INS-1E GSIS act: 7.1; miR-122 sensor: -1.2[16.7 µM]; CFTR F508del cor: 2.0; Cneo AK release: -4.0

How did Cn1cnc2cc(NC(=O)COc3ccccc3)ccc21 do in these assays?
Ecoli rRNA inh: 6.5; INS-1E GSIS act: 3.6; Env fusion inh: -31.3; miR-122 sensor: -5.8; CFTR F508del cor: -2.9

What do the screens show for `COc1cc2c(c(OC)c1OC)[C@@]1(c3ccccc3)CCCC[C@H]1[C@@H]2NC(=O)C(F)(F)F`?
Ecoli rRNA inh: 15.7; INS-1E GSIS act: -37.2; Env fusion inh: 87.1*; CFTR F508del cor: -1.4

Results for Cc1cc(Oc2cccnc2)ccc1NC(=O)Cc1cn(C)c2ccccc12 ?
Ecoli rRNA inh: -5.4; INS-1E GSIS act: 161.9*; Env fusion inh: 6.5; CFTR F508del cor: 2.1

What do the screens show for `NC(=NCc1ccco1)NC(=O)c1ccc(Cl)cc1`?
Ecoli rRNA inh: -25.0*; INS-1E GSIS act: 0.1; Env fusion inh: -29.3; miR-122 sensor: 7.5; CFTR F508del cor: 1.5

What do the screens show for `O=C(NCc1ccc(S(=O)(=O)Nc2ccccc2Cl)s1)c1ccccc1`?
Ecoli rRNA inh: -31.9*; INS-1E GSIS act: 4.6; Env fusion inh: 3.8; miR-122 sensor: 8.7; CFTR F508del cor: 0.8; Cneo AK release: 0.3

What do the screens show for `Cc1ccc(C)c(OCC(=O)NNC(=O)c2ccc(NC(=O)C3CC3)cc2)c1`?
Ecoli rRNA inh: -36.8*; INS-1E GSIS act: -8.1; Env fusion inh: -2.5; CFTR F508del cor: 4.0; Cneo AK release: -2.4

How did C[C@@H]1CN([C@H](C)CO)C(=O)c2cc(NC(=O)NC3CCCCC3)ccc2O[C@@H](C)CCCCO[C@@H]1CN(C)C(=O)C1CCCCC1 do in these assays?
Ecoli rRNA inh: 0.2; INS-1E GSIS act: -22.8; Env fusion inh: 8.8[16.7 µM]; miR-122 sensor: 7.7[16.7 µM]; CFTR F508del cor: -0.1; Cneo AK release: -0.3

Results for CCC(C)(C)NC(=O)C(c1ccc(OC)cc1)N(Cc1ccco1)C(=O)CCC(=O)Nc1cc(C)on1 (centres undefined) ?
Env fusion inh: 33.9*; miR-122 sensor: -10.8; Cneo AK release: 0.5

How did Cc1onc(-c2ccccc2)c1C(=O)Nc1ccc(Cl)cn1 do in these assays?
Ecoli rRNA inh: -15.1; INS-1E GSIS act: 7.5; Env fusion inh: 5.1; miR-122 sensor: 19.3; CFTR F508del cor: 1.9; Cneo AK release: 18.9
